Laboratory results from ChEMBL document CHEMBL1926521, “Arylcyanoacrylamides as inhibitors of the Dengue and West Nile virus proteases” (Bioorg Med Chem, 2011).
Calls of active or inactive are those of the source. No cut-off for these calls is given here.

What was measured:
[1] = system: West Nile virus; assay: Inhibition of West Nile virus NS2B-NS3 protease expressed in Escherichia coli BL21 lambda (DE3) using Abz-GLKRGG-3-(NO2)Y as substrate at 50 uM preincubated for 15 mins before substrate addition measured up to 15 mins by spectrofluorimetry
Outline: (§1)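 Single-concentration screen against His-tagged NS2B-NS3 protease (Ni²⁺-affinity purified from E. coli). Enzyme was 100 nM for Dengue or 150 nM for West Nile. Inhibitor at 50 µM was preincubated 15 min with enzyme, then internally quenched FRET substrate (final 50 µM) was added. Read at ex 320/em 405 nm for 15 min. Rate taken as RFU/s; % inhibition is the mean of triplicates.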

[2] = target: Prothrombin (Homo sapiens, UniProt P00734); assay: Inhibition of human thrombin using Boc-VPR-AMC as substrate at 25 uM preincubated for 15 mins before substrate addition measured up to 10 mins by spectrofluorimetry
[3] = system: Dengue virus; assay: Inhibition of Dengue virus NS2B-NS3 protease expressed in Escherichia coli BL21 lambda (DE3) using Abz-NleKRRS-3-(NO2)Y as substrate at 50 uM preincubated for 15 mins before substrate addition measured up to 15 mins by spectrofluorimetry; outline: as §1

inhibition [1]	inhibition [2]	inhibition [3]	SMILES
inactive	inactive	inactive	COc1cc(CC(C#N)C(N)=O)cc(OC)c1OC (stereo not given)
12.3%	9.6%	16.3%	COc1cccc(/C=C(\C#N)C(N)=O)c1
24%	inactive	22.3%	N#C/C(=C\c1ccc(C(=O)N2CCCCC2)cc1)C(N)=O
17.1%	16.2%	10.3%	CN(C)c1ccc(/C=C/C=C(\C#N)C(=O)NC2CC2)cc1
29.1%	38.6%	23.2%	N#C/C(=C\c1ccc(N2CCOCC2)s1)C(N)=O
15.9%	13.6%	11.6%	N#C/C(=C\c1ccc(Br)cc1)C(N)=O
22%	20%	19.2%	COc1ccc(/C=C(\C#N)C(N)=O)cc1OC
inactive	inactive	inactive	N#C/C(=C\c1ccncc1)C(N)=O
19.2%	26.3%	20.2%	N#C/C(=C\c1ccc(Br)s1)C(N)=O
15.3%	11.1%	6.7%	CCC/C(=C(/C#N)C(N)=O)c1ccccc1
24.6%	17.7%	24.3%	N#C/C(=C\c1ccc(N2CCCC2)cc1)C(N)=O
inactive	16.7%	inactive	CC(C)/C(=C(/C#N)C(N)=O)c1ccccc1
23.9%	15.7%	28.4%	N#C/C(=C\c1cccs1)C(N)=O
31%	15.9%	20%	N#C/C(=C\c1ccc(C(=O)O)cc1)C(=O)NC1CC1
19.1%	8%	10.8%	N#C/C(=C\c1cccc(C(=O)NC2CC2)c1)C(=O)NC1CC1
10.5%	inactive	inactive	N#C/C(=C\c1ccc([N+](=O)[O-])cc1)C(N)=O
7.7%	7.4%	10.4%	N#C/C(=C\c1ccccc1N1CCOCC1)C(N)=O
22.6%	inactive	10.9%	N#C/C(=C\c1ccc(Br)cc1)C(=O)NC1CC1
21.1%	21.4%	20.3%	COC(=O)[C@H](CO)NC(=O)/C(C#N)=C/c1ccc(OC)cc1
20%	10.6%	13.3%	N#C/C(=C\c1ccc(C#N)cc1)C(N)=O
42.9%	17.4%	43.2%	COc1cc(/C=C(\C#N)C(N)=O)ccc1O
28.2%	22.5%	24.3%	N#C/C(=C\c1cc(O)c(O)c([N+](=O)[O-])c1)C(N)=O
24.6%	19.4%	23%	CC(C)c1ccc(/C=C(\C#N)C(N)=O)cc1
23.9%	26.9%	15.6%	N#C/C(=C\c1ccc(Br)o1)C(=O)NC1CC1
13.7%	7.3%	inactive	C/C(=C(/C#N)C(N)=O)c1ccccc1
20.1%	11.9%	20.2%	N#C/C(=C\c1cccc(C(=O)O)c1)C(=O)NC1CC1

inhibition [1]	inhibition [2]	inhibition [3]	SMILES
28.1%	19.8%	23.3%	CN(C)c1ccc(/C=C(\C#N)C(=O)NCC2CCCO2)cc1 (stereo not given)
35.1%	20.8%	35.4%	CN1CCN(C(=O)/C(C#N)=C/c2ccc(O)cc2)CC1
38.1%	25.1%	43.3%	CN(C)c1ccc(/C=C(\C#N)C(=O)N2CCOCC2)cc1
28.8%	24.4%	43.1%	CC(=O)Oc1ccc(/C=C(\C#N)C(N)=O)cc1
10.5%	17.9%	inactive	N#C/C(=C\c1ccc(Br)s1)C(=O)NC1CC1
21.9%	inactive	16.8%	C/C(=C(/C#N)C(N)=O)c1ccc(O)cc1
39.5%	11.6%	24.9%	CC(C)c1ccc(/C=C(\C#N)C(=O)NCc2ccccn2)cc1
11.2%	inactive	inactive	N#Cc1n[nH]nc1-c1ccccc1
16.2%	inactive	7.1%	CN(C)c1ccc(CC(C#N)C(N)=O)cc1 (stereo not given)
24.1%	10.3%	23.2%	N#C/C(C(N)=O)=C1\CCc2ccccc21
7.9%	inactive	inactive	N#CC(Cc1ccc(N2CCOCC2)cc1)C(N)=O (stereo not given)
47.8%	21.8%	37.4%	CN1CCN(c2ccc(/C=C(\C#N)C(=O)NC3CC3)cc2)CC1
33.2%	23.7%	22.6%	CN(C)c1ccc(/C=C(\C#N)C(=O)NC2CC2)cc1
57.3%	18.8%	44.7%	N#C/C(=C\c1ccc(O)cc1)C(=O)NC1CC1
35.3%	19.2%	28.2%	N#C/C(=C\c1ccc(N2CCOCC2)cc1)C(N)=O
32.4%	21.9%	21%	CCN(CC)C(=O)/C(C#N)=C/c1cc(O)c(O)c([N+](=O)[O-])c1
44.4%	16.8%	46.4%	N#C/C(=C\c1ccc(O)cc1)C(=O)NCC1CCCO1 (stereo not given)
22.8%	inactive	32.2%	Cc1ccc(/C=C(\C#N)C(N)=O)cc1
30.1%	28.7%	36.8%	CC(=C\c1ccccc1)/C=C(\C#N)C(=O)NCC1CCCO1 (stereo not given)
23%	9%	22.9%	N#C/C(=C\c1ccc(C(=O)N2CCOCC2)cc1)C(=O)NC1CC1
43.8%	23%	30.5%	COc1cc(/C=C(\C#N)C(N)=O)cc(I)c1O
19.3%	17.8%	15.6%	COc1cc(/C=C(\C#N)C(N)=O)cc(OC)c1OC
inactive	16%	inactive	COc1cc(/C=C(\C#N)C(N)=O)ccc1OCc1ccccc1
18.1%	9.8%	15.7%	N#C/C(=C\c1cccc(O)c1)C(N)=O
19.3%	10.1%	18.4%	N#C/C(=C\c1sccc1Br)C(N)=O

SMILES	inhibition [1]	inhibition [2]	inhibition [3]
N#C/C(=C\c1ccc(N2CCNCC2)cc1)C(N)=O	45%	26.1%	28.6%
CN1CCN(c2c(F)c(F)c(/C=C(\C#N)C(N)=O)c(F)c2F)CC1	31.9%	28.5%	19.2%
CN1CCN(c2ccc(/C=C(\C#N)C(N)=O)cc2)CC1	40.9%	22%	32.3%
CN(C)c1ccc(C=C(C#N)C#N)cc1	8.8%	16.3%	8.7%
